Measured values reported in ChEMBL document CHEMBL6177921, “Enhancing the antimycobacterial efficacy of pyridine-4-carbohydrazide: linkage to additional antimicrobial agents via oxocarboxylic acids” (RSC Med Chem, 2025).
Converted amounts (≈) assume the structure as drawn.

Experiments:
Mycobacterium avium [1] = assay: Antimycobacterial activity against INH/RIF/rifabutin/OFX/EMB resistant Mycobacterium avium CNCTC 330/88 assessed as bacterial growth inhibition incubated for 14 days by two-fold serial dilution method; type: functional; details: CNCTC 330/88, 336 h, time 14 day
Method in brief: (§1)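 M. avium CNCTC 330/88 (stock suspension dilution 10−5) grown in Šula's semisynthetic liquid medium; two-fold serial dilutions 1000 to 1 μM from DMSO stocks (final DMSO 1.0% v/v); final load 1.5 × 10^5 CFU mL−1; MIC read visually as lowest concentration giving complete growth inhibition after 14 and 21 days.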

[2] = Hemolytic activity in human Red blood cells assessed as effect of lipid bilayer membrane incubated for 1 hr by absorbance based spectrophotometric analysis; type: toxicity, cell-based; details: erythrocyte
Method in brief: (§2)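 Human erythrocyte suspension mixed 1:1 with compound in Hartmann's solution at final 125 μM, final DMSO 1.0% (v/v), 37 °C for 1 h. After centrifugation, released haemoglobin in the supernatant was read at 405 nm. Negative control was hRBCs with 1.0% DMSO; positive control was hRBCs sonicated for 1 min.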

Mycobacterium avium [3] = assay: Antimycobacterial activity against INH/RIF/rifabutin/OFX/EMB resistant Mycobacterium avium CNCTC 330/88 assessed as bacterial growth inhibition incubated for 21 days by two-fold serial dilution method; type: functional; details: CNCTC 330/88, 504 h, time 21 day; method in brief: as §1
Mycobacterium kansasii [4] = assay: Antimycobacterial activity against multi-drug resistant Mycobacterium kansasii clinical isolate CNCTC 6509/96 assessed as bacterial growth inhibition incubated for 21 days by two-fold serial dilution method; type: functional; details: CNCTC 6509/96, 504 h, time 21 day
Method in brief: (§3)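 M. kansasii clinical isolate 6509/96 (stock dilution 10−4) in Šula's semisynthetic liquid medium; two-fold serial dilutions 1000 to 1 μM, DMSO final 1.0% v/v; final load 1.5 × 10^5 CFU mL−1; MIC read visually as complete growth inhibition at 7, 14 and 21 days.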

Mycobacterium kansasii [5] = assay: Antimycobacterial activity against multi-drug resistant Mycobacterium kansasii CNCTC 6509/96 clinical isolate assessed as bacterial growth inhibition incubated for 14 days by two-fold serial dilution method; type: functional; details: CNCTC 6509/96, 336 h, time 14 day; method in brief: as §3
[6] = test system: Mycobacterium tuberculosis; assay: Antimycobacterial activity against Mycobacterium tuberculosis H37Rv CNCTC 331/88 assessed as bacterial growth inhibition incubated for 21 days by two fold serial dilution method; type: functional; details: H37Rv CNCTC 331/88, 504 h, time 21 day
[7] = test system: Mycobacterium tuberculosis; assay: Antimycobacterial activity against multidrug sensitive Mycobacterium tuberculosis H37Rv CNCTC 331/88 assessed as bacterial growth inhibition incubated for 14 days by two-fold serial dilution method; type: functional; details: H37Rv CNCTC 331/88, 336 h, time 14 day
Mycobacterium kansasii [8] = assay: Antimycobacterial activity against INH/RIF/rifabutin/OFX/EMB Mycobacterium kansasii CNCTC 6509/96 clinical isolate assessed as bacterial growth inhibition incubated for 7 days by two-fold serial dilution method; type: functional; details: CNCTC 6509/96, 168 h, time 7 day
Method in brief: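 Šula's liquid semisynthetic medium; M. kansasii clinical isolate 6509/96 used at stock dilution 10−4, final ~1.5 × 10^5 CFU mL−1. Two-fold dilutions ran 1000–1 μM with final DMSO 1.0% (v/v). MIC was read visually as complete growth inhibition after 7, 14 and 21 days.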

[9] = test system: Staphylococcus epidermidis; assay: Antibacterial activity against Staphylococcus epidermidis ATCC 12228 assessed as bacterial growth inhibition incubated for 24 to 48 hrs by broth microdilution method; type: functional; details: time 24-48 hrs
Method in brief: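 Broth microdilution in cation-adjusted Mueller-Hinton broth, adapted from EUCAST. Compounds were tested at 0.98–500 μM with final DMSO ≤1.0% (v/v). Inoculum came from 16–24 h cultures, final ~5 × 10^5 CFU mL−1. Plates were incubated statically, dark and humidified, at 35 ± 2 °C. MIC was read by eye at 24 and 48 h as the lowest concentration with no visible growth.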

[10] = Hemolytic activity in human Red blood cells assessed as hemolysis rate incubated for 1 hr by absorbance based spectrophotometric analysis relative to control; type: toxicity, cell-based, Erythrocyte; details: read-out: Activity; method in brief: as §2

| Compound | MIC (Mycobacterium avium [1]) | Activity [2] | MIC (Mycobacterium avium [3]) | MIC (Mycobacterium kansasii [4]) | MIC (Mycobacterium kansasii [5]) | MIC [6] | MIC [7] | MIC (Mycobacterium kansasii [8]) | MIC [9] | hemolysis at 1 h [10] |
| --- | --- | --- | --- | --- | --- | --- | --- | --- | --- | --- |
| C/C(=N\NC(=O)c1ccncc1)C(=O)Nc1ccc(Sc2ccc([N+](=O)[O-])cc2)cc1 | 500 µM (≈ 218 µg/mL) | Non-toxic | 500 µM (≈ 218 µg/mL) | 2 µM (≈ 0.871 µg/mL) | 1 µM (≈ 0.435 µg/mL) | 0.25 µM (≈ 0.109 µg/mL) | 0.25 µM (≈ 0.109 µg/mL) | 1 µM (≈ 0.435 µg/mL) |  |  |
| C/C(=N\NC(=O)c1ccncc1)C(=O)NNC(N)=S | 1000 µM (≈ 280 µg/mL) |  | 1000 µM (≈ 280 µg/mL) | 32 µM (≈ 8.97 µg/mL) | 32 µM (≈ 8.97 µg/mL) | 2 µM (≈ 0.561 µg/mL) | 1 µM (≈ 0.28 µg/mL) | 16 µM (≈ 4.49 µg/mL) | 125 µM (≈ 35 µg/mL) |  |
| COC(=O)c1ccc(NC(=O)/C(C)=N/NC(=O)c2ccncc2)cc1O | ≥ 1000 µM |  | ≥ 1000 µM | 16 µM (≈ 5.7 µg/mL) | 16 µM (≈ 5.7 µg/mL) | 0.5 µM (≈ 0.178 µg/mL) | 0.5 µM (≈ 0.178 µg/mL) | 8 µM (≈ 2.85 µg/mL) | 125 µM (≈ 44.5 µg/mL) |  |
| COc1nc2ccc(Br)cc2cc1[C@@H](c1ccccc1)[C@@](O)(CCN(C)C)c1cccc2ccccc12 [BEDAQUILINE] |  | Toxic |  |  |  |  |  |  |  |  |
| CC[C@@H](CO)NCCN[C@@H](CC)CO [ETHAMBUTOL] |  |  |  |  |  |  |  |  |  | 0.01% |
| NNC(=O)c1ccncc1 [ISONIAZID] | > 250 µM |  | > 250 µM | 16 µM (≈ 2.19 µg/mL) | 8 µM (≈ 1.1 µg/mL) | 1 µM (≈ 0.137 µg/mL) | 1 µM (≈ 0.137 µg/mL) | 8 µM (≈ 1.1 µg/mL) |  | 0.01% |
| NC(=O)c1cnccn1 [PYRAZINAMIDE] |  |  |  |  |  |  |  |  |  | 0.01% |
| CO[C@H]1/C=C/O[C@@]2(C)Oc3c(C)c(O)c4c(O)c(c(/C=N/N5CCN(C)CC5)c(O)c4c3C2=O)NC(=O)/C(C)=C\C=C\[C@H](C)[C@H](O)[C@@H](C)[C@@H](O)[C@@H](C)[C@H](OC(C)=O)[C@@H]1C [RIFAMPIN] |  |  |  |  |  |  |  |  |  | 0.01% |
